Common to all, as to format: cell-based
The target of experiment [1] is T1, Peroxisome proliferator-activated receptor gamma (Homo sapiens, UniProt P37231).
T1 sequence (P37231 whole entry): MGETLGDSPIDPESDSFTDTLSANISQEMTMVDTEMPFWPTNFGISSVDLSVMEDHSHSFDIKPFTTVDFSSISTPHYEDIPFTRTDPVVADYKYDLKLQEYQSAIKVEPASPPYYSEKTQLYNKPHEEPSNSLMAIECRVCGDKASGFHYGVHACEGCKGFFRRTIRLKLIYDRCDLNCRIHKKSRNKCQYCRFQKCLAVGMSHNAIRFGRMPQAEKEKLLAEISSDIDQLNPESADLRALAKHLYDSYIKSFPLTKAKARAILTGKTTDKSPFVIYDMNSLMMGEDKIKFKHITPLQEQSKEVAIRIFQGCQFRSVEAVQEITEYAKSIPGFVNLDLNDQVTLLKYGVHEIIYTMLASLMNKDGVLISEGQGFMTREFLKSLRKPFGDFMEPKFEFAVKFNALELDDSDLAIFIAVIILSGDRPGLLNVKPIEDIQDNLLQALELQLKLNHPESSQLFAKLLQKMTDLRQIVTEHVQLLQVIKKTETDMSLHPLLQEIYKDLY
Nature of the experiment: Transactivation of human PPARgamma expressed in monkey CV-1 cells coexpressing TK-PPRE-Luc after 24 hrs by luciferase reporter gene assay.

Experiment [2] has as its target T2, Peroxisome proliferator-activated receptor delta (Homo sapiens, UniProt Q03181).
T2 sequence (Q03181 whole entry): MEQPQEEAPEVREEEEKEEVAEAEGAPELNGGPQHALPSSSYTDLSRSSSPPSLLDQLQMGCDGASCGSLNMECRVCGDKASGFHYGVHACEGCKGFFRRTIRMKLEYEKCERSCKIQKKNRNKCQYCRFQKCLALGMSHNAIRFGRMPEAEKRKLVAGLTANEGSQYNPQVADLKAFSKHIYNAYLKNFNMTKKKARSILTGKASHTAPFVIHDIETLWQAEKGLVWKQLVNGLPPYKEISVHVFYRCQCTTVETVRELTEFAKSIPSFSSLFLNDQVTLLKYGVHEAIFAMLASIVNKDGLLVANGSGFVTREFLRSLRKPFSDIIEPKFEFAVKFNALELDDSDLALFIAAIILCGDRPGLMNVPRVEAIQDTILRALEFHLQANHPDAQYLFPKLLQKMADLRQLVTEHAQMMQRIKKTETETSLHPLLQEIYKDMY
Put plainly: Transactivation of human PPARdelta expressed in monkey CV-1 cells coexpressing TK-PPRE-Luc after 24 hrs by luciferase reporter gene assay. The method in brief: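 Agonist activity tested in transiently transfected CV-1 cells by reporter assay. EC50 is the molar concentration giving 50% of the maximal reporter activity.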
On the technique in general: Reporter assays use an easily measured gene product as a stand-in for the process of interest.

The target in experiment [3] is T3, Peroxisome proliferator-activated receptor alpha (Homo sapiens, UniProt Q07869).
T3 sequence (Q07869 whole entry): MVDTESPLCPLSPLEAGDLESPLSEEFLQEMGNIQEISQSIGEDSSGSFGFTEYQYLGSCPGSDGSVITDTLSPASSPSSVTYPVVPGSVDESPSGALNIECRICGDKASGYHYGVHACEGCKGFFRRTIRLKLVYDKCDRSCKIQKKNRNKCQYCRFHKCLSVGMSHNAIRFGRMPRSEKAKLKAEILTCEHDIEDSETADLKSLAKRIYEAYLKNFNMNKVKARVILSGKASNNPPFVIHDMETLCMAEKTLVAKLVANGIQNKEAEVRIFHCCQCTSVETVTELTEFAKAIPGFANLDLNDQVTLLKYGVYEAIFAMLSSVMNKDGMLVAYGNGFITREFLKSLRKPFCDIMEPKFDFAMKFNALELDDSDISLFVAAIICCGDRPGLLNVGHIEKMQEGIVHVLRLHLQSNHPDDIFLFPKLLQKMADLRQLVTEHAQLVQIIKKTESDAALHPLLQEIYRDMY
Put plainly: Transactivation of human PPARalpha expressed in monkey CV-1 cells coexpressing TK-PPRE-Luc after 24 hrs by luciferase reporter gene assay.

One may read the EC50 as the concentration needed to bring the measured effect to its halfway point. Regarding `Cc1cc(SC(Cc2cc(F)ccc2F)c2ccc(-c3ccc(F)cc3)cc2)ccc1OCC(=O)O` (stereo not drawn), the EC50 in experiment [1] was above 10000 nM; in experiment [2], 4 nM; in experiment [3], above 10000 nM.

With `Cc1cc(SC(Cc2cc(C(F)(F)F)ccc2F)c2ccc(-c3ccc(F)cc3)cc2)ccc1OCC(=O)O` (stereo not drawn), the figures for the EC50 in experiment [1], in experiment [2] and in experiment [3] were above 10000 nM, 38 nM and above 10000 nM, respectively.

Regarding `Cc1cc(SC(Cc2cc(Cl)ccc2Cl)c2ccc(-c3cc(F)c(F)c(F)c3)cc2)ccc1OCC(=O)O` (stereo not drawn), the EC50 is above 10000 nM in experiment [1], 9.5 nM in experiment [2] and above 10000 nM in experiment [3].

Take `Cc1cc(SC(Cc2cc(F)c(F)c(F)c2)c2ccc(-c3ccc(F)cc3)cc2)ccc1OCC(=O)O` (stereo not drawn): the EC50 in experiment [1] was above 10000 nM; in experiment [2], 65 nM; in experiment [3], above 10000 nM.

Consider `Cc1cc(SC(Cc2cc(C(F)(F)F)ccc2F)c2ccc(-c3cccc(C(F)(F)F)c3)cc2)ccc1OCC(=O)O` (stereo not drawn), for which the EC50 was above 10000 nM in experiment [1], 5.8 nM in experiment [2] and above 10000 nM in experiment [3].

As for `Cc1cc(SC(Cc2ccccc2)c2ccc(-c3ccc(F)cc3)cc2)ccc1OCC(=O)O` (stereo not drawn), the EC50 in experiment [1] is above 10000 nM; in experiment [2] it was 7 nM; in experiment [3], above 10000 nM.

As to `Cc1cc(SC(Cc2ccccc2)c2ccc(-c3ccc(C(F)(F)F)cc3)nc2)ccc1OCC(=O)O` (stereo not drawn), the EC50 in experiment [1] and in experiment [3] was above 10000 nM in each case.

Consider `Cc1cc(SC(Cc2cc(Cl)ccc2F)c2ccc(-c3cc(F)c(F)c(F)c3)cc2)ccc1OCC(=O)O` (stereo not drawn), for which the figures for the EC50 in experiment [1], in experiment [2] and in experiment [3] were above 10000 nM, 6.9 nM and above 10000 nM, respectively.

On to `Cc1cc(SC(Cc2cc(Cl)ccc2F)c2ccc(-c3ccc(F)cc3)cc2)ccc1OCC(=O)O` (stereo not drawn), for which the figures for the EC50 in experiment [1], in experiment [2] and in experiment [3] were above 10000 nM, 25 nM and above 10000 nM, respectively.

Turning to `Cc1cc(SC(Cc2cc(F)c(F)c(F)c2)c2ccc(-c3cccc(C(F)(F)F)c3)cc2)ccc1OCC(=O)O` (stereo not drawn), the values for the EC50 in experiment [1], in experiment [2] and in experiment [3] were above 10000 nM, 12 nM and above 10000 nM, respectively.

Take `Cc1cc(SC(Cc2cc(F)c(F)c(F)c2)c2ccc(-c3ccccc3)cc2)ccc1OCC(=O)O` (stereo not drawn): the EC50 is above 10000 nM in experiment [1], 86 nM in experiment [2] and above 10000 nM in experiment [3].

Regarding `Cc1cc(SC(Cc2cc(Cl)ccc2F)c2ccc(-c3ccccc3)cc2)ccc1OCC(=O)O` (stereo not drawn), the results for the EC50 in experiment [1], in experiment [2] and in experiment [3] were above 10000 nM, 26 nM and above 10000 nM, respectively.

As for `Cc1cc(SC(Cc2ccccc2)c2ccc(-c3cccc(C(F)(F)F)c3)cc2)ccc1OCC(=O)O` (stereo not drawn), the EC50 is above 10000 nM in experiment [1], 18 nM in experiment [2] and above 10000 nM in experiment [3].

Regarding `Cc1cc(SC(Cc2cc(F)c(F)c(F)c2)c2ccc(-c3ccc(C(F)(F)F)cc3)nc2)ccc1OCC(=O)O` (stereo not drawn), the EC50 is above 10000 nM in experiment [1], 56 nM in experiment [2] and above 10000 nM in experiment [3].

In experiment [2], `Cc1cc(S[C@@H](Cc2ccccc2)c2ccc(-c3ccc(C(F)(F)F)cc3)cc2)ccc1OCC(=O)O` returned an EC50 of 6.1 nM.

Consider `Cc1cc(SC(Cc2cc(F)ccc2F)c2ccc(-c3cc(F)c(F)c(F)c3)cc2)ccc1OCC(=O)O` (stereo not drawn), for which the EC50 in experiment [1] is above 10000 nM; in experiment [2], 6.3 nM; in experiment [3] it was above 10000 nM.

As to `Cc1cc(SC(Cc2cc(Cl)ccc2F)c2ccc(-c3cccc(C(F)(F)F)c3)cc2)ccc1OCC(=O)O` (stereo not drawn), the EC50 in experiment [1] was above 10000 nM; in experiment [2], 5.3 nM; in experiment [3], above 10000 nM.

As to `Cc1cc(SC(Cc2cc(C(F)(F)F)ccc2F)c2ccc(-c3ccccc3)cc2)ccc1OCC(=O)O` (stereo not drawn), the results for the EC50 in experiment [1], in experiment [2] and in experiment [3] were above 10000 nM, 10 nM and above 10000 nM, respectively.

Turning to `Cc1cc(SC(Cc2ccccc2)c2ccc(-c3cc(F)c(F)c(F)c3)cc2)ccc1OCC(=O)O` (stereo not drawn), the EC50 in experiment [1] was above 10000 nM; in experiment [2], 4.5 nM; in experiment [3], above 10000 nM.

On to `Cc1cc(S[C@H](Cc2ccccc2)c2ccc(-c3ccc(C(F)(F)F)cc3)cc2)ccc1OCC(=O)O`, for which the EC50 in experiment [2] stood at 0.7 nM.

For `Cc1cc(SC(Cc2cc(F)ccc2F)c2ccc(-c3cccc(C(F)(F)F)c3)cc2)ccc1OCC(=O)O` (stereo not drawn), the EC50 in experiment [1] is above 10000 nM; in experiment [2], 9.1 nM; in experiment [3], above 10000 nM.
